Common to all, as to assay type: functional, cell-based
In assay [1] the test system is HeLa. The experiment in a line: Cytotoxicity against human HeLa cells after 72 hrs by XTT assay. In outline: (§1)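 Cells grown in DMEM (A549, HT-29, HeLa) or RPMI1640 (HL-60), both with 10% heat-inactivated fetal bovine serum, were exposed to compound across a concentration range for 72 h at 37 °C in humidified air/CO₂ (19/1), then read by XTT. Measurements were in triplicate. IC50 is the concentration giving 50% proliferation inhibition versus untreated controls, reported as mean ± S.D. of three independent determinations.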

Assay [2] deals with A549. Kind of assay: Cytotoxicity against human A549 cells after 72 hrs by XTT assay. Conditions: A549, 72 h. The method in brief: as §1
(In general: Tetrazolium dyes change colour on reduction, which living cells bring about.)

Assay [3] concerns HT-29. Kind of assay: Cytotoxicity against human HT-29 cells after 72 hrs by XTT assay. To be noted: HT-29, 72 h. The method in brief:
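Cells grown in DMEM (A549, HT-29, HeLa) or RPMI1640 (HL-60), both with 10% heat-inactivated fetal bovine serum, were exposed to compound across a concentration range for 72 h at 37 °C in humidified air/CO₂ (19/1), then read by XTT. Measurements were in triplicate.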

Assay [4] has as its system HL-60. Kind of assay: Cytotoxicity against human HL60 cells after 72 hrs by XTT assay. To be noted: HL-60, 72 h. In outline: as §1

By IC50 is commonly meant the concentration at which inhibition is half-maximal. A low value points to higher potency.

Consider `CCCCCCCCCCCCCCCCCCOc1cc(O)cc(O)c1C(C)=O`, for which the concentration for half-maximal inhibition (IC50) in assay [1], in assay [2], in assay [3] and in assay [4] was over 100 µM throughout.

Consider `CCCCCCCCCCCCCCCCCCc1c(O)cc(O)c(C(C)=O)c1O`, for which the IC50 in assay [1] was 28 µM; in assay [2], 32 µM; in assay [3] it was 26 µM; in assay [4], 31 µM.

`CC(=O)c1c(O)cc(O)cc1O` [2,4,6-TRIHYDROXYACETOPHENONE]: the IC50 in assay [1], in assay [2], in assay [3] and in assay [4] was over 100 µM throughout.

Turning to `COc1cc(O)c(C(C)=O)c(OC)c1` [XANTHOXYLIN], the concentration for half-maximal inhibition (IC50) in assay [1], in assay [2], in assay [3] and in assay [4] was over 100 µM each time.

For the origin of these results see ChEMBL document CHEMBL1240465, “Prenylflavonoids and prenyl/alkyl-phloroacetophenones: synthesis and antitumour biological evaluation” (Eur J Med Chem, 2010).
